SUMO Mot1 rescue: SUMOylation pathway inhibition by Mot1-301 growth rescue; actives 1% (n = 320,000); S. cerevisiae Mot1-301 growth rescue, ATP luminescence, 38.5C; percent above DMSO median, 100 means doubled; growth rescue, % at 18.8 µM;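 active means every valid replicate shows activation above 250% relative to neutral control wells; inactive means the rest, any valid replicate at or below 250%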;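 further: OY570 slx delta 5 strain wells were the positive control but not used for scaling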
AI-2 QS mod: modulates the Vibrio harveyi AI-2 quorum sensing system | Vibrio harveyi JMH597 AI-2 luminescence/OD600 ratio, 9 h; stronger effect = lower value; strain lacks LuxN and CqsS sensors; 0 = neutral-control median | activity change, % at 7.5 µM | actives 0.4% (n = 300,000) | AID 2094; in the data active means activity change below about -75%, passing the limit was not always enough;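 further: luminescence divided by OD600 gain over 9 h not by final OD600 alone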
KCNQ1 block: human KCNQ1 channel inhibition. CHO-K1 KCNQ1, FluxOR thallium flux fluorescence; stronger effect = higher value. B-score at 10 µM. actives 1.3% (n = 310,000). P51787;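 active means compounds whose thallium flux B-score, printed positive for inhibition, exceeds three library SD while starting fluorescence stays within three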;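 further: channel opened by potassium depolarization with thallium stimulus after 20 min compound exposure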
Target sequence (P51787 whole entry, looked up): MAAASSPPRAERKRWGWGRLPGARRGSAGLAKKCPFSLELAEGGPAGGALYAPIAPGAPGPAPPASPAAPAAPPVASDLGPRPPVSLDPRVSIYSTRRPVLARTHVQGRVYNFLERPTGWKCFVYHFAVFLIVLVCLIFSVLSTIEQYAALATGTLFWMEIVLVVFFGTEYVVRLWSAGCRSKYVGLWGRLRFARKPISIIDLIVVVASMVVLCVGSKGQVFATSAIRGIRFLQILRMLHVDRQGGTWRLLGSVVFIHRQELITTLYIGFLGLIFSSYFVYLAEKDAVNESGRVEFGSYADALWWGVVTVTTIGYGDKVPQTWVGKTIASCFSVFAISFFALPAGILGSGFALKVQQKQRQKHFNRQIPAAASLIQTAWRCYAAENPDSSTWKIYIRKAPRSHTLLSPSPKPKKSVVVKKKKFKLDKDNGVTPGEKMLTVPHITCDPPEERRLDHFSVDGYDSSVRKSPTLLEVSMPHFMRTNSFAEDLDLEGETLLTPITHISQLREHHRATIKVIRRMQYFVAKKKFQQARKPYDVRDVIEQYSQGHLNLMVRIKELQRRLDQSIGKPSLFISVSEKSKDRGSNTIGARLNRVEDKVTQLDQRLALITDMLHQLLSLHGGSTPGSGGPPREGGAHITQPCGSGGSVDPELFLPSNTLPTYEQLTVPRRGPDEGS
KCNQ1 act: potentiators or activators of human KCNQ1 potassium channel | actives 0.35% (n = 310,000) | P51787 | B-score at 10 µM | CHO-K1 KCNQ1, thallium flux FluxOR fluorescence; stronger effect = higher value;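 active means fluorescence ratio B-score, a plate-corrected score, at least three library SD, with initial intensity B-score within 5 SD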
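assay system = KCNQ1-transfected CHO-K1 cells | medium = assay buffer with matched DMSO | probe or stimulus = depolarizing K+/Tl+ stimulus, K2SO4 and Tl2SO4 each 12.5 mM in 5x stock | dosing = single dose | incubation = dye 90 min, compound 20 min, room temperature | detection = kinetic FluxOR fluorescence, 10 s baseline plus 110 s post-stimulus | evaluation = ratio B score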
hERG protect: compounds protecting human hERG from proarrhythmic drug block; Q12809; actives 0.51% (n = 310,000); CHO-hERG, FluxOR thallium flux, dofetilide IC70 present; activation (rescue from dofetilide block), less the hit threshold, % at 10 µM;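 active means activation above the mean of controls blocked by dofetilide plus 5 SD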;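 further: thallium influx through hERG after potassium depolarization seen as dye fluorescence rise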
KCC2 mod: modulates chloride dependent transport by human KCC2; Q9H2X9; B-score of Tl+ flux slope (higher = more flux/activation; lower = inhibition) at 10 µM; KCC2 cells, thallium flux FluoZin-2 fluorescence; actives 2.2% (n = 190,000);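 active means thallium flux slope and its plate-corrected score both differing from the plate sample mean at a set confidence after two filtering rounds, in either direction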;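 further: slope of fluorescence scaled to starting intensity during 10 to 20 s after thallium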
Mot1 SUMO dose: inhibits SUMO pathway, affecting Mot1-301 yeast growth; shares compounds with SUMO Mot1 rescue; S. cerevisiae Mot1-301 galactose growth, ATP luminescence, 24 h; -100 = growth of slx-deleted rescue strain; growth activity, percent, % at 42 µM; 2,300 tested, under 10 active; AID 493004;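 active means Signal drops as the depositor expects, and the fitted half-maximal dose is no more than ten times the top valid tested dose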;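 further: more negative values mean stronger growth rescue toward the control strain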
* hit, by the source's call; i = inactive; u = inconclusive; x = no result shown; + = active, no number; [ ] = remark or other dose. Rows were chosen to be rich in hits. Some 4.2% of all compounds tested hit in one or more screens of this group.

SMILES | SUMO Mot1 rescue | AI-2 QS mod | KCNQ1 block | KCNQ1 act | hERG protect | KCC2 mod | Mot1 SUMO dose
O=C(Cn1c2[n+](c3ccc(C(F)(F)F)cc31)CCCCC2)Nc1ccc(Br)cc1 | -12.3 | 46.1 | i | i | -15.1 | -0.307 | x
CC(C)n1cc(CN2CCC(C(=O)Nc3ccc(Oc4ccccc4F)cc3)CC2)cn1 | 22.3 | -7.3 | i | i | -15.9 | x | x
CCc1ccc(N2CC(C(=O)Nc3cccc(S(=O)(=O)N4CCCC4)c3)CC2=O)cc1 (stereo not given) | -1.6 | 14.1 | i | i | -15.1 | x | x
COc1ccc2c(c1)CC/C(=C\Nc1ccc3c(c1)OCO3)C2=O | -8.3 | 18.0 | i | i | -16.0 | x | x
CN(C)S(=O)(=O)c1cccc(NC(=O)c2ccccc2OCc2ccc(F)cc2)c1 | -13.1 | 22.9 | i | i | -5.3 | x | x
CCOc1ncccc1C(=O)OCC(=O)N(CC)c1ccccc1 | 439.3* | 8.4 | i | i | -9.0 | -0.298 | 0.1
Cc1[nH]oc(=O)c1N=Nc1c(Cl)cccc1Cl | 358.3* | 44.4 | i | i | -11.5 | -1.23 | -0.4
Cc1ccc(-n2nnc(-c3ccnc4ccccc34)n2)cc1 | 17.9 | 14.9 | i | i | -6.1 | 0.872 | x
Cc1cc(NC(=O)CC2(CC(=O)O)CCCC2)n(C)n1 | -3.0 | x | i | i | 0.9 | 0.44 | x
O=C(/C=C/c1ccccc1)NCCc1nc2ccccc2[nH]1 | -15.9 | 2.1 | i | i | -8.4 | x | x
COc1cccc(Cn2cnc3c(NS(=O)(=O)c4ccc(Cl)cc4Cl)c(C)c(C)cc32)c1 | -5.9 | -1.8 | i | i | -3.0 | x | x
CCCCCCNc1c(C(=O)OCC)c(=O)[nH]c2ccccc12 | 777.7* | 4.8 | i | i | -7.5 | -0.677 | -0.2
O=C(O)c1c(C(=O)O)c(-c2ccc(F)cc2)n2c1CCC2 | 498.6* | 23.2 | i | i | -3.3 | x | -0.2
COc1ccc(/C=N/Nc2nc(C)cc(-c3ccccc3)n2)cc1OC | -13.0 | 6.5 | i | i | -9.3 | x | x
O=C1C=C(Nc2ccccc2O)c2ccccc2C1=O | -4.0 | -10.4 | i | i | -3.0 | 0.00702 | x
O=C(OCCCCOC(=O)c1ccccc1)c1ccccc1 | 528.8* | 13.2 | i | i | -8.0 | 0.232 | 0.1
CCC(=O)Nc1ccc(S(=O)(=O)Nc2cc(C)on2)cc1 | -9.4 | 25.3 | i | i | -10.3 | 1.05 | x
CCn1ncc(Br)c1C(=O)Nc1ccccc1OC | 234.0 | 18.4 | i | i | -16.3 | -1.56 | x
Cc1ccccc1-n1ncc2c([N+](=O)[O-])cc([N+](=O)[O-])cc21 | 420.6* | 38.6 | i | i | -9.9 | -0.412 | -0.7
CC(=O)N1c2ccc(S(=O)(=O)N3CCCCC3)cc2CC1C(=O)NCc1ccccc1C (stereo not given) | 2.1 | 14.6 | i | i | -6.0 | x | x
CC(C)CCOCc1nc2sc3c(c2c(=O)[nH]1)CCC(C)C3 (stereo not given) | 593.2* | 12.5 | i | i | -3.1 | 1.78 | -0.2
O=C(CCSc1ccccc1)Nc1ncccn1 | 730.8* | 22.6 | i | i | -14.5 | -0.0295 | 0.3
CCOc1ccccc1N1CC(C(=O)N(C)Cc2cccnc2)CC1=O (stereo not given) | -10.7 | 17.6 | i | i | -7.2 | x | x
CCC(C)NC(=O)c1ccccc1NC(=O)CN(c1ccc(OC)cc1)S(C)(=O)=O (stereo not given) | 5.5 | 13.2 | i | i | -9.6 | 0.18 | x
CCC(=O)Nc1ccc2c(c1)C(=O)N(C)C2=O | i | 12.5 | i | i | -5.0 | -0.673 | x
SMILES | SUMO Mot1 rescue | AI-2 QS mod | KCNQ1 block | KCNQ1 act | hERG protect | KCC2 mod | Mot1 SUMO dose
COC(=O)c1ccc(/C=N/NC(=O)C(=O)NCC2CCCO2)cc1 (stereo not given) | 730.6* | 10.6 | i | i | -3.8 | 0.0151 | 0.8
Fc1cccc(Cl)c1CSc1nnc(CN2CCOCC2)n1-c1ccccc1 | 551.4* | 19.2 | i | i | -2.2 | -0.0135 | 0.0
COc1cccc2c1cc1c(=O)n(CC(=O)NCCCN3CCCCC3)nc(C)n12 | -19.6 | 10.8 | i | i | -3.5 | x | x
CCN(CC)c1nc(Nc2ccc(Cl)cc2)nc(OCC#N)n1 | 734.7* | 33.3 | i | i | -4.5 | x | 0.8
CC(C)Cn1c(=O)c(C(=O)Nc2cnccn2)c(O)c2ccccc21 | 4.3 | 30.6 | i | i | -8.6 | 0.506 | x
CCCc1nn(C(=O)c2ccccc2)c2c1C(=O)CC(C)(C)C2 | -5.3 | 12.1 | i | i | -11.8 | 0.818 | x
Cc1cccc(NS(=O)(=O)c2ccc3[nH]c(=O)cc(C(=O)O)c3c2)c1 | 543.6* | 13.9 | i | i | -5.0 | 0.341 | 1.0[21 µM]
COc1ccccc1N1CCN(C(=O)C2CCN(S(=O)(=O)c3ccc(C)cc3)CC2)CC1 | 989.1* | 26.8 | i | i | -12.9 | -0.915 | -0.2
COc1cc(-c2nnc(COc3ccc4ccccc4c3)o2)cc(OC)c1OC | -8.9 | 3.5 | i | i | -10.0 | x | x
COC(=O)c1ccc(CSc2nnnn2Cc2ccccc2)cc1 | 14.4 | -2.1 | i | i | -8.2 | -1.4 | x
COc1ccccc1Oc1nc2c(c(=O)n(Cc3ccccc3F)c(=O)n2C)n1C | 19.8 | 44.7 | i | i | -6.2 | 6.08 | x
Clc1ccc(CSc2nnc(CN3CCOCC3)n2-c2ccccc2)cc1Cl | 587.6* | u | i | i | -8.1 | -0.617 | -0.5
Cc1ccc(C(=O)/C=C/c2ccc(-c3ccccc3[N+](=O)[O-])o2)cc1 | 490.6* | -2.1 | i | i | -5.2 | -0.2 | -0.7
CCOC(=O)N1CCC(Nc2nc3ccccc3n3nnnc23)CC1 | 889.3* | 4.7 | i | i | -7.0 | 0.847 | 0.3
Cc1cccc(NC(=S)NCc2ccco2)c1C | 619.4* | -8.3 | i | i | -5.4 | 0.359 | -0.3
Cc1noc(C)c1S(=O)(=O)N1CCCC(C(=O)NCC2CCCO2)C1 (stereo not given) | + | 11.8 | i | i | -3.7 | x | 0.5
O=C(CN1C(=O)NC2(CCCC2)C1=O)NCc1ccc(Cl)cc1 | -7.4 | x | x | x | x | x | x
CCCNCc1cc(Br)ccc1OCC(=O)NCCc1ccccc1 | 183.2 | 8.4 | i | i | -1.2 | -0.72 | x
CCC(=O)Nc1ccc(S(=O)(=O)NCc2ccco2)cc1 | 659.5* | 37.7 | i | i | -8.1 | 1.06 | 0.7
CC(OC(=O)CC1CCCC1)C(=O)Nc1ccc(S(N)(=O)=O)cc1 (stereo not given) | -16.2 | 13.7 | i | i | -19.4 | x | x
CC1CCN(CCCCOc2ccc(Cl)cc2)CC1 | 427.0* | 16.7 | i | i | -2.3 | x | -0.2
O=C(COc1cccnc1[N+](=O)[O-])Nc1ccc2c(c1)CCC2 | 811.0* | 11.5 | i | i | -12.8 | -0.636 | 0.2[21 µM]
CCCCC1=CC2=CC(=O)C(C)(OC(=O)CC)C(=O)C2=CN1CCc1ccc(Br)cc1 (stereo not given) | 525.9* | 2.3 | i | i | -12.3 | -2.49 | -0.4
CCCNC(=O)COC(=O)CCC(=O)c1cccs1 | 422.1* | 14.6 | i | i | -6.0 | 0.551 | -0.1

Bioassay records: PubChem, several laboratories
